{"data": "Experimental data of several laboratories", "observed": "cell growth or viability", "note": "Each line is one published result; the experiments were not run side by side."}
{"SMILES": "c1ccc(-c2cccc(Nc3nccc(NC4CCCCC4)n3)c2)cc1", "cell line": "MV4-11", "method": "ATP luminescence", "time": "72 h", "endpoint": "EC50", "result": "> 4 µM"}
{"SMILES": "CC(C)(CO)Cn1nc(-c2ccc3nc(OC4CC4)ccc3c2)c2c(N)ncnc21", "cell line": "CRL8155", "endpoint": "GI50", "result": "> 10 µM"}
{"SMILES": "CC(C)c1ccccc1S(=O)(=O)c1cc(N)c2ncccc2c1[N+](=O)[O-]", "cell line": "HN-6", "time": "72 h", "endpoint": "IC50", "result": "> 20 µM"}
{"SMILES": "C[C@H](Nc1ccnc(Nc2cccc(-c3cccnc3)c2)n1)C(=O)O", "cell line": "MV4-11", "method": "ATP luminescence", "time": "72 h", "endpoint": "EC50", "result": "> 8 µM"}
{"SMILES": "COc1ccc(-c2ccc(-c3ccc(C(=N)N)nc3)s2)cc1Cl", "cell line": "LOX IMVI", "method": "SRB", "endpoint": "GI50", "result": "1.87 µM"}
{"SMILES": "CCOC(=O)c1c(C)ncn1CC(c1cn(C)c2ccc([N+](=O)[O-])cc12)c1cn(C)c2ccc([N+](=O)[O-])cc12", "cell line": "human Fibroblast", "method": "MTS", "concentration": "20 µM", "time": "24 h", "endpoint": "inhibition", "result": "21.1%"}
{"SMILES": "CCCNc1ccnc(Nc2cccc(-c3cccnc3)c2)n1", "cell line": "MV4-11", "method": "ATP luminescence", "time": "72 h", "endpoint": "EC50", "result": "0.138 µM"}
{"SMILES": "CC(C)(CO)Cn1nc(-c2ccc3nc(OCC(F)(F)F)ccc3c2)c2c(N)ncnc21", "cell line": "CRL8155", "endpoint": "GI50", "result": "> 10 µM"}
{"SMILES": "Cc1cc2c(cc1N1C(=O)c3cccc4c(CCCO)ccc(c34)C1=O)n(C)c(=O)n2C (racemic)", "cell line": "769-P", "method": "resazurin", "endpoint": "GI50", "result": "3.21 µM"}
{"SMILES": "Cn1nnc2c(C(N)=O)ncn2c1=O", "cell line": "SGC-7901", "endpoint": "EC50", "result": "> 1000 µM"}
{"SMILES": "CC(C)=CCC[C@](C)(O)[C@H]1CC[C@]2(C)[C@@H]1[C@H](O)C[C@@H]1[C@@]3(C)CC[C@H](O[C@@H]4O[C@H](CO)[C@@H](O)[C@H](O)[C@H]4O[C@@H]4O[C@H](CO)[C@@H](O)[C@H](O)[C@H]4O)C(C)(C)[C@@H]3CC[C@]12C", "cell line": "BEAS-2B", "method": "MTT", "time": "72 h", "endpoint": "IC20", "result": "> 100 µM"}
{"SMILES": "Cc1cn(CC(c2cn(C)c3ccccc23)c2cn(C)c3ccccc23)nn1", "cell line": "human Fibroblast", "method": "MTS", "concentration": "20 µM", "time": "24 h", "endpoint": "inhibition", "result": "17.1%"}
{"SMILES": "CC(C)Nc1ccnc(Nc2cccc(-c3nccs3)c2)n1", "cell line": "MV4-11", "method": "ATP luminescence", "time": "72 h", "endpoint": "EC50", "result": "9.46 µM"}
{"SMILES": "COC(C)(C)CCC[C@](C)(O)[C@H]1CC[C@]2(C)[C@@H]1[C@H](O)C[C@@H]1[C@@]3(C)CC[C@H](O)C(C)(C)[C@@H]3CC[C@]12C", "cell line": "BEAS-2B", "method": "MTT", "time": "72 h", "endpoint": "IC20", "result": "4.46 µM"}
{"SMILES": "COC(=O)c1cccc(-c2cccc(Nc3nccc(NC4CCCCC4)n3)c2)c1", "cell line": "MV4-11", "method": "ATP luminescence", "time": "72 h", "endpoint": "EC50", "result": "7.59 µM"}
{"SMILES": "CC1(C)C(=O)NC2=C1C(=O)C(=O)c1ccccc12", "cell line": "HN-6", "time": "72 h", "endpoint": "IC50", "result": "> 20 µM"}
{"SMILES": "Fc1ccc(Nc2nccc(NC3CCCCC3)n2)cc1", "cell line": "MV4-11", "method": "ATP luminescence", "time": "72 h", "endpoint": "EC50", "result": "> 3 µM"}
{"SMILES": "COc1ccc(-c2ccc(-c3ccc(C(=N)N)nc3)s2)cc1", "cell line": "MDA-MB-468", "method": "SRB", "endpoint": "GI50", "result": "1.63 µM"}
{"SMILES": "CCc1ncn(CC(c2c[nH]c3ccc(C)cc23)c2c[nH]c3ccc(C)cc23)c1C(=O)OC", "cell line": "human Fibroblast", "method": "MTS", "concentration": "20 µM", "time": "24 h", "endpoint": "inhibition", "result": "6.7%"}
